According to ChEMBL document CHEMBL1821606, “Bioactive prenylogous cannabinoid from fiber hemp (Cannabis sativa)” (J Nat Prod, 2011):

What was measured:
[1] = molecular target: T1, Transient receptor potential cation channel subfamily V member 1 (Homo sapiens, UniProt Q8NER1); test: Agonist activity at human TRPv1 receptor expressed in HEK293 cells assessed as stimulation of intracellular calcium level using Fluo4-AM dye based fluorimetric assay relative to 4 uM ionomycin; format: functional, cell-based
T1 sequence (Q8NER1 whole entry): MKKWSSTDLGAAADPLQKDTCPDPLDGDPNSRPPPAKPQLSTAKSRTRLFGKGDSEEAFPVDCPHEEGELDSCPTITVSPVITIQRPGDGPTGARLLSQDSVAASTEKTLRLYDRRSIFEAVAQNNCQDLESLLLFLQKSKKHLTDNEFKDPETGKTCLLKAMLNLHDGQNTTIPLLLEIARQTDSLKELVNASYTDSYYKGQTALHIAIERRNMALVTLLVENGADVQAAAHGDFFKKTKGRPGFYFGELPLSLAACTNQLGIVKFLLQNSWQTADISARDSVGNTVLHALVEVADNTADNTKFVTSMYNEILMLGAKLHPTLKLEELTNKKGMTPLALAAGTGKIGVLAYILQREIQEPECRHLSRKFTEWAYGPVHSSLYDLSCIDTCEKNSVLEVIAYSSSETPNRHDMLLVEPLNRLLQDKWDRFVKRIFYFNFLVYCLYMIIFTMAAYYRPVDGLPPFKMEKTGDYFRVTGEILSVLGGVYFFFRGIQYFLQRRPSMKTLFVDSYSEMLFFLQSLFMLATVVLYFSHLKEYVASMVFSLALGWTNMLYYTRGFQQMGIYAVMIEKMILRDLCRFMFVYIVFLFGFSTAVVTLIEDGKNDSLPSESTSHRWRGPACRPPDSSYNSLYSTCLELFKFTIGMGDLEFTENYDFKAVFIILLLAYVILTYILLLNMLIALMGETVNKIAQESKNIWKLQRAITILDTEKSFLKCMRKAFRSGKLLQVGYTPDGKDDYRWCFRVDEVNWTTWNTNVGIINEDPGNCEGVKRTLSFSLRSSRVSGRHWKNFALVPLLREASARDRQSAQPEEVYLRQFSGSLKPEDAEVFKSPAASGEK

Cannabinoid receptor 1 = Cannabinoid receptor 1 (Homo sapiens, UniProt P21554); test: Displacement of [3H]-CP-55,940 from human recombinant CB1 receptor expressed in HEK293 cells membrane incubated for 90 mins; format: cell membranes
Chain of Cannabinoid receptor 1 (P21554 whole entry): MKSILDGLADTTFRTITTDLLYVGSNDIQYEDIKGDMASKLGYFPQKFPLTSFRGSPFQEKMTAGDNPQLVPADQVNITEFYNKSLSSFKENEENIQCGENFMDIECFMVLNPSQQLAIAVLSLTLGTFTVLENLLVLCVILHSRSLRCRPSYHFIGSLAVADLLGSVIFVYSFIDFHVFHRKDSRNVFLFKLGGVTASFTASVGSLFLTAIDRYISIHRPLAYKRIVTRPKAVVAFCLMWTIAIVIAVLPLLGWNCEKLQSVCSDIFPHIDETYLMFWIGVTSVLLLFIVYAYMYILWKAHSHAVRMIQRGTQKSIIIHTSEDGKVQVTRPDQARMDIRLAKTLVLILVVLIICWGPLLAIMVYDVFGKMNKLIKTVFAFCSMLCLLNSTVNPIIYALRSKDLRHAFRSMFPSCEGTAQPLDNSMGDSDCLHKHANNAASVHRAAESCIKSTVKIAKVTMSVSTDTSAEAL

[2] = molecular target: Transient receptor potential cation channel subfamily A member 1 (Rattus norvegicus) (UniProt Q6RI86); test: Agonist activity at rat recombinant TRPA1 receptor expressed in HEK293 cells assessed as stimulation of intracellular calcium level using Fluo4-AM dye based fluorimetric assay relative to allyl isothiocyanate; format: functional, cell-based
Chain of Transient receptor potential cation channel subfamily A member 1 (Rattus norvegicus) (Q6RI86 whole entry): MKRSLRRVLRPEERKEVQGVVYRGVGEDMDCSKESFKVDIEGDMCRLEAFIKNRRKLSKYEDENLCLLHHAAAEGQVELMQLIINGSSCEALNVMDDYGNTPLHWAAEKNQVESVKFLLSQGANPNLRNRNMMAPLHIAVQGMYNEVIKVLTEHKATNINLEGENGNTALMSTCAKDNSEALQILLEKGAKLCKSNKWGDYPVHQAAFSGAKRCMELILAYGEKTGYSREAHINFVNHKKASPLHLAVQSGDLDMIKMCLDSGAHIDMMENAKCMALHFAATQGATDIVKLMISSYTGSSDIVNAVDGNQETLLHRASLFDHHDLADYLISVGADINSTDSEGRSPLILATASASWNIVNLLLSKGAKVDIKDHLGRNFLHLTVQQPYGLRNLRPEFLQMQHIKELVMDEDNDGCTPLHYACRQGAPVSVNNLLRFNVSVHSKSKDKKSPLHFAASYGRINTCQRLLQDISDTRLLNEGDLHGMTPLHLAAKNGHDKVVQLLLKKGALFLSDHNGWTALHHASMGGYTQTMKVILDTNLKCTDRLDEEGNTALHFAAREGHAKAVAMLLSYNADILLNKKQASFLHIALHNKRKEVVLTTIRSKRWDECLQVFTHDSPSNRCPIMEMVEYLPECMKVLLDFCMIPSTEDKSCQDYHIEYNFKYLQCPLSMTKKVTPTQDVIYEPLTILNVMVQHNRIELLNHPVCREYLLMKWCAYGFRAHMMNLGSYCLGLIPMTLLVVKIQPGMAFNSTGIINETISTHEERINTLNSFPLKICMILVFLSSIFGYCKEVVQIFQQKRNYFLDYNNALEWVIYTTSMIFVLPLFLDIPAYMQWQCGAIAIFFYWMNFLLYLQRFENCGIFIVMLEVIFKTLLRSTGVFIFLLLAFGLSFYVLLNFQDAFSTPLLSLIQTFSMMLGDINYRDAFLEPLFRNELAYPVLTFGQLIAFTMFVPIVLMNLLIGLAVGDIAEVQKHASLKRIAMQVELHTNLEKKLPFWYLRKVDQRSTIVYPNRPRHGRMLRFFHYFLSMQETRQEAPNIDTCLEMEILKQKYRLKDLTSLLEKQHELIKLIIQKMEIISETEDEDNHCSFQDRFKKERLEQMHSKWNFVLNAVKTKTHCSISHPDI

[3] = molecular target: T2, Transient receptor potential cation channel subfamily A member 1 (Rattus norvegicus, UniProt Q6RI86); test: Antagonist activity at rat recombinant TRPA1 receptor expressed in HEK293 cells assessed as inhibition of 100 uM allyl isothiocyanate-induced stimulation of intracellular calcium level using Fluo4-AM dye based fluorimetric assay; format: functional, cell-based
T2 sequence (Q6RI86 whole entry): as above
Outline: (§1)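 Fluo-4 AM loaded stable HEK293 cells in Tyrode's buffer, read at 25 °C (ex 488/em 516 nm). Test compound added to the cuvette 5 min before the agonist: capsaicin 0.1 μM (TRPV1), AITC 100 μM (TRPA1), LPC 3 μM (TRPV2). Agonist alone taken as 100%. IC50 for half-maximal inhibition from curve fit. At least triplicate.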

[4] = molecular target: T3, Transient receptor potential cation channel subfamily V member 2 (Rattus norvegicus, UniProt Q9WUD2); test: Antagonist activity at rat recombinant TRPV2 receptor expressed in HEK293 cells assessed as inhibition of 3 uM lysophosphatidylcholine-induced stimulation of intracellular calcium level using Fluo4-AM dye based fluorimetric assay; format: functional, cell-based; outline: as §1
T3 sequence (Q9WUD2 whole entry): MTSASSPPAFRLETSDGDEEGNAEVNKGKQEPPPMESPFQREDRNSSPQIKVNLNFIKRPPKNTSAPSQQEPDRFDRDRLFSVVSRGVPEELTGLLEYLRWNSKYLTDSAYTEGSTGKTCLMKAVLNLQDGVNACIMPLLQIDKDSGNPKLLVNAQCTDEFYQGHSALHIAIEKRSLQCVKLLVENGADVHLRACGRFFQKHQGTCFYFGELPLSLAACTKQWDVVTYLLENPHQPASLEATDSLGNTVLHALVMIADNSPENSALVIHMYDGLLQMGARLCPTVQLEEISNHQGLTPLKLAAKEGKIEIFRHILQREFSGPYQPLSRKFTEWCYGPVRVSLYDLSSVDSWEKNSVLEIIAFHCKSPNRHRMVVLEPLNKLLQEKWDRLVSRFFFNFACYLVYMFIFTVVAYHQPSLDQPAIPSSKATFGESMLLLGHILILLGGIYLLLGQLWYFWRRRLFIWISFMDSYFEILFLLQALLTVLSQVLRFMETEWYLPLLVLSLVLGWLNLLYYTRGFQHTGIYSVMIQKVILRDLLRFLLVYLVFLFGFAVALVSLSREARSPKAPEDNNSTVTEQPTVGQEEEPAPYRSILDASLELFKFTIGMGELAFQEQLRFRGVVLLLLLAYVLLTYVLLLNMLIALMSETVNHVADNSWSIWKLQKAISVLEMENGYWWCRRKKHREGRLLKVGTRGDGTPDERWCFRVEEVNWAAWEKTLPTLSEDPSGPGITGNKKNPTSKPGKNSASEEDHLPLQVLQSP

[5] = molecular target: Transient receptor potential cation channel subfamily M member 8 (Rattus norvegicus, UniProt Q8R455); test: Antagonist activity at rat recombinant TRPM8 receptor expressed in HEK293 cells assessed as inhibition of 0.25 uM icilin-induced stimulation of intracellular calcium level using Fluo4-AM dye based fluorimetric assay; format: functional, cell-based
Chain of Transient receptor potential cation channel subfamily M member 8 (Q8R455 whole entry): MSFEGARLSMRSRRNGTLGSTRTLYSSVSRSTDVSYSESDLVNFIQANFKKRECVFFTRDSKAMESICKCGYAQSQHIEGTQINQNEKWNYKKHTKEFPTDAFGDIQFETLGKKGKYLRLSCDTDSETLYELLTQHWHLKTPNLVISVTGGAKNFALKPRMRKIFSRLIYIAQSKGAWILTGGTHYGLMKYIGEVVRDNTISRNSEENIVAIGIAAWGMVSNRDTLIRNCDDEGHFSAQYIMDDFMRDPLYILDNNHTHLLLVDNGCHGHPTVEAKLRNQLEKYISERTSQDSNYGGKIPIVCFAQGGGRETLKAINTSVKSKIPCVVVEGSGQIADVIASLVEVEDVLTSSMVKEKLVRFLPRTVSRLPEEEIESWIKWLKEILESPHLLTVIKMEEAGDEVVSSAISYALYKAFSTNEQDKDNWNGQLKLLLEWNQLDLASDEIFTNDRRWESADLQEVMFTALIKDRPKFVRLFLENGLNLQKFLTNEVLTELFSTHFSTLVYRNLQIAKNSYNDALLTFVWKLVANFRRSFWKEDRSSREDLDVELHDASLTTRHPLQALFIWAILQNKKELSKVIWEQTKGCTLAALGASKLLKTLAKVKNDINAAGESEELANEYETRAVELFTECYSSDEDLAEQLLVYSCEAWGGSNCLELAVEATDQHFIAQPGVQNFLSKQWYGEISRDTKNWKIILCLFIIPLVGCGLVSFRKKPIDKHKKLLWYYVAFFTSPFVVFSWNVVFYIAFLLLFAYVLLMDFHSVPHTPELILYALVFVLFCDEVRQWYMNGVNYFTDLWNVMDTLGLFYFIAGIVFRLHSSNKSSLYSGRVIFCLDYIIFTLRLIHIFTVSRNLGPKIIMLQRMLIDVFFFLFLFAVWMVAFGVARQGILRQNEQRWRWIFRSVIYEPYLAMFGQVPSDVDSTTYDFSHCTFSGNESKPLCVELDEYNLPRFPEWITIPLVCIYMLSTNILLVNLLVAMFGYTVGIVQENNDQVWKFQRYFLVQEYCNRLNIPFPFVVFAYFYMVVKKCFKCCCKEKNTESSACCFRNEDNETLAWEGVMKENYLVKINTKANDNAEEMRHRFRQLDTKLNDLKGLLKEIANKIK
Outline: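 Fluo-4 AM loaded rat TRPM8 HEK293 cells in Tyrode's buffer, read at 22 °C with a Peltier-controlled cuvette. Compound added 5 min before 0.25 μM icilin, whose effect alone was taken as 100%. IC50 for half-maximal inhibition from curve fit. At least triplicate.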

[6] = molecular target: T2, Transient receptor potential cation channel subfamily A member 1; test: Agonist activity at rat recombinant TRPA1 receptor expressed in HEK293 cells assessed as stimulation of intracellular calcium level using Fluo4-AM dye based fluorimetric assay; format: functional, cell-based
Outline: (§2)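 Stable HEK293 lines (G-418 selected, expression checked by qPCR) loaded 1 h at room temperature with Fluo-4 AM 4 μM. Cells washed and resuspended in Tyrode's buffer pH 7.4. Fluorescence (ex 488/em 516 nm) read in a stirred cuvette at 25 °C before and after test compound at various concentrations. EC50 from sigmoidal variable-slope fit. At least triplicate.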

Cannabinoid receptor 2 = Cannabinoid receptor 2 (Homo sapiens, UniProt P34972); test: Displacement of [3H]-CP-55,940 from human recombinant CB2 receptor expressed in HEK293 cells membrane incubated for 90 mins; format: cell membranes
Chain of Cannabinoid receptor 2 (P34972 whole entry): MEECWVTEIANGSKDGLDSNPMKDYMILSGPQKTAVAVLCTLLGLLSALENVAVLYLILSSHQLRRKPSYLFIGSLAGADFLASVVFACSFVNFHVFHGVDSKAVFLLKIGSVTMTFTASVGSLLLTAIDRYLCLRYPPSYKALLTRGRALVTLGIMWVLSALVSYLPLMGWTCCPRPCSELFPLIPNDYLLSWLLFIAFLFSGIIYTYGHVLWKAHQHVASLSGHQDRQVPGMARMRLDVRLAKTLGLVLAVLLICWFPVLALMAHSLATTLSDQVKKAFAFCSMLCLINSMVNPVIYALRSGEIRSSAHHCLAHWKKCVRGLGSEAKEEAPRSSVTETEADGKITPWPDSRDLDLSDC

[7] = molecular target: T1, Transient receptor potential cation channel subfamily V member 1; test: Agonist activity at human TRPv1 receptor expressed in HEK293 cells assessed as stimulation of intracellular calcium level using Fluo4-AM dye based fluorimetric assay; format: functional, cell-based; outline: as §2
[8] = molecular target: T1, Transient receptor potential cation channel subfamily V member 1; test: Antagonist activity at human TRPv1 receptor expressed in HEK293 cells assessed as inhibition of 0.1 um capsaicin-induced stimulation of intracellular calcium level using Fluo4-AM dye based fluorimetric assay; format: functional, cell-based; outline: as §1
[9] = molecular target: T4, Transient receptor potential cation channel subfamily V member 2 (Rattus norvegicus) (UniProt Q9WUD2); test: Agonist activity at rat recombinant TRPV2 receptor expressed in HEK293 cells assessed as stimulation of intracellular calcium level using Fluo4-AM dye based fluorimetric assay relative to 4 uM ionomycin; format: functional, cell-based
T4 sequence (whole entry): T3 sequence (Q9WUD2 whole entry)

[10] = molecular target: T3, Transient receptor potential cation channel subfamily V member 2; test: Agonist activity at rat recombinant TRPV2 receptor expressed in HEK293 cells assessed as stimulation of intracellular calcium level using Fluo4-AM dye based fluorimetric assay; format: functional, cell-based; outline: as §2

| Compound | Emax [1] [%] | IC50 (Cannabinoid receptor 1) [µM] | Ki (Cannabinoid receptor 1) [µM] | Emax [2] [%] | IC50 [3] [µM] | IC50 [4] [µM] | IC50 [5] [µM] | EC50 [6] [µM] | IC50 (Cannabinoid receptor 2) [µM] | Ki (Cannabinoid receptor 2) [µM] | EC50 [7] [µM] | IC50 [8] [µM] | Emax [9] [%] | EC50 [10] [µM] |
| --- | --- | --- | --- | --- | --- | --- | --- | --- | --- | --- | --- | --- | --- | --- |
| CCCCCc1cc(O)c(C/C=C(\C)CCC=C(C)C)c(O)c1 [CANNABIGEROL] | 33.8 | 3.31 | 0.76 | 99.9 | 13 | 1.5 | 0.16 | 0.7 | 3.46 | 0.88 | 1.3 | 2.6 | 73.6 | 1.7 |
| CCCCCc1cc(O)c(C/C=C(\C)CC/C=C(\C)CCC=C(C)C)c(O)c1 [SESQUICANNABIGEROL] | 38.8 | 3.27 | 0.75 | 164 | 1.2 | 2.3 | 0.95 | 1.7 | 0.71 | 0.18 | 4.4 | 5.7 | 56 | 2.7 |
